Bioassay records: PubChem, Broad Institute
SIRT5 inh – SIRT5 desuccinylase inhibitors, primary screen, biochemical, fluorescence imaging, single point, set 5 | 330,000 tested, 1.1% active | NAD-dependent protein deacylase sirtuin-5, mitochondrial (Homo sapiens), Q9NXA8 | inhibition, % at 15 µM | AID 652115, 2013 | Purified SirT5, succinyl-peptide AMC, trypsin-coupled fluorescence; in the data active = inhibition above about 15%; inconclusive = no clear call, values can overlap the other calls
Target sequence (Q9NXA8 whole entry, looked up): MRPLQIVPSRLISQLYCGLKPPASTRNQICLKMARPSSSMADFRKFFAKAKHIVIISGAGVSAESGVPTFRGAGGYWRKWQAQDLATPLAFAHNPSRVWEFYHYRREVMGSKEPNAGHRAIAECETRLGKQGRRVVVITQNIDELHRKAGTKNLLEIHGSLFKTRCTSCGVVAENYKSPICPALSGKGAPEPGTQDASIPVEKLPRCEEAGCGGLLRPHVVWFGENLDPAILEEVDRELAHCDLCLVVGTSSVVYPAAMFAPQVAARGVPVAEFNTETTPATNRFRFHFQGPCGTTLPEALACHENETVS
FGF22 binding – binders of human FGF22 protein, primary screen, FGF22 synaptogenesis inhibitor project, biophysical, thermal shift, single point | Fibroblast growth factor 22 (Homo sapiens), Q9HCT0 | 340,000 tested, 1.5% active | AID 651658, 2012 | activity (Tm shift, normalised), % at 9.99 µM | recombinant FGF22 thermal shift, SYPRO orange fluorescence; percent of sucrose octasulfate shift, DMSO zero;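 active = mean Tm shift, scaled 0 neutral to 100 positive control, at about 1.3% or above, every replicate too, limit read from the data; inconclusive = no clear call, values can overlap the other calls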
Target sequence (Q9HCT0 whole entry, looked up): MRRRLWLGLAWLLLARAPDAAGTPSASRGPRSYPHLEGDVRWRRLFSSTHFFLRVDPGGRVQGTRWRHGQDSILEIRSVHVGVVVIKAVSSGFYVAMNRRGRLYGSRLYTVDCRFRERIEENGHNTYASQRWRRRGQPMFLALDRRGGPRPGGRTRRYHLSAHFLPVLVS
Ecoli rRNA inh – reduced GFP signal of wild-type E. coli, primary screen, bacterial rRNA inhibitor project, GFP/RFP fluorescence, OD600, single point. E. coli WT GFP vs humanized-ribosome RFP mutants, 24 h; stronger effect = lower value; DMSO median 0, no signal -100. GFP signal change (wild-type ribosome), % (test concentration not listed). 350,000 tested, 1.6% active. AID 720706, 2013;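 active = significant combined selectivity score with lowered wild-type GFP, culture density cut under 30%, mutant RFP and density less affected; inactive = any of these conditions unmet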
FN deposit inh – inhibitors of fibronectin matrix deposition, primary screen, AH1F cells, Alexa488-fibronectin fluorescence, plate reader | AH1F fibroblasts, overnight | inhibition, % at 12.6 µM | 350,000 tested, 0.086% active;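 active = mean inhibition across replicates of 30% or more, regardless of how many single replicates reach that level; inconclusive = mean under 30% yet at least half of replicates reach 30%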
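material = AH1F fibroblast monolayer depositing Alexa488-labelled fibronectin into matrix | amount = 10000 AH1F cells/well | buffer or medium = DMEM plus 2% serum, read in PBS | incubation = 1 h cell adhesion before compound, then overnight fibronectin incubation | detection = fluorescence at 485 nm excitation, 525 nm emission | evaluation = percent inhibition as loss of matrix-bound fibronectin fluorescence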
C2C12 statin – suppressors of statin myotoxicity in C2C12 myotubes, primary screen, cell-based, single point, plate reader | C2C12 myotubes + simvastatin, ATP luminescence, 48 h; scaled: DMSO 0, geranylgeraniol control 100 | rescue of ATP level, % at 7.49 µM | 330,000 tested, 0.78% active;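 active = mean ATP rescue above about 67%, or every replicate alone reaching that limit, limit read from the data, passing the limit was not always enough; inconclusive = no clear call, values can overlap the other calls; inactive = mean under the limit and some replicate under it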;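 note: myotubes were challenged with 10 µM simvastatin during compound exposure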
E-sel inducer – E-selectin induction in HUVECs, primary screen, imaging, HUVEC, immunofluorescence imaging, single point | normalized: neutral wells 0, TNF-alpha wells 100 | 260,000 tested, 0.37% active | activation, % at 7.58 µM | AID 686992, 2013;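 active = mean E-selectin-positive cell signal at least 10% of the positive control, reached in at least 60% of replicates, without over 20% cell loss; inconclusive = no rule given, readout overlaps actives, possibly toxicity-flagged; inactive = the rest, including those meeting only one limit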
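Read-out: % PE-positive cells | Test system: HUVEC | Doses: One compound dose added by pin transfer | Buffer or medium: EGM-2 over gelatin coat | Signal: Immunofluorescence imaging | Benchmarks: TNF-alpha, DMSO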
HepG2 tox – cytotoxicity in HepG2 cells, dose response, cytotoxicity control, cell-based, CellTiter-Glo luminescence, cherry-pick, set 4. shares compounds with Ecoli rRNA inh. HepG2 viability, ATP luminescence, 72 h. activity change, negative = cytotoxicity, unspecified at 26 µM. 30 tested, under 10 active;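 active = compounds whose fitted half-maximal signal-loss concentration is at most twice their highest valid dose; inconclusive = flat curve with 30 to 70% signal loss, or poor fit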
AID977621 – growth inhibition of wild-type GFP E. coli, dose response, H69 mutant RFP, cherry-pick. shares compounds with Ecoli rRNA inh. E. coli wild-type GFP strain growth, fluorescence, 24 h. activity change, negative = inhibition at 50 µM. 1,900 tested, under 10 active;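 active = Wild-type ribosome reporter drop at least double the humanized mutant ribosome reporter drop, growth loss under a set limit; inconclusive = no clear call, values can overlap the other calls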;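 note: wild-type GFP and H69 mutant RFP strains grown together 50/50 in each well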
AID977628 – E. coli growth inhibition, wild-type GFP versus h24 humanized RFP strain, dose response, h24 mutant RFP vs wild-type GFP, cherry-pick | shares compounds with Ecoli rRNA inh | E. coli WT GFP strain growth, fluorescence, 24 h | activity change, negative = inhibition at 50 µM | 1,900 tested, under 10 active | AID 977628, 2014;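 active = compound lowering the normal-ribosome reporter at least twice as much as the humanized-ribosome reporter, growth loss under a set limit; inconclusive = no clear call, values can overlap the other calls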;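 note: wild-type GFP and h24 humanized RFP strains co-cultured 1 to 1 per well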
Each line names hits and unclear results; the compound was inactive in the other large screens (follow-up assays come after a bar, where shown). Rows were chosen to be rich in hits. Some 4% of all compounds tested hit in one or more screens of this group.

COc1ccc(-c2cc(C(=O)O)nc3ccc4ccccc4c23)cc1OC	Ecoli rRNA inh -29 (no result: C2C12 statin) | AID977621 inactive
Cc1c(CCOC(=O)C23CC4CC(CC(C4)C2)C3)sc[n+]1Cc1ccccc1	Ecoli rRNA inh -27 (no result: E-sel inducer) | AID977621 inactive | AID977628 inactive
O=C(NCc1ccco1)c1ccc(COc2cccc3ccccc23)cc1	Ecoli rRNA inh -24 | AID977621 inactive
C[C@@H]1CCCCO[C@H](CN(C)C(=O)CCCN(C)C)[C@@H](C)CN([C@H](C)CO)C(=O)c2cc(NC(=O)Nc3cccc4ccccc34)ccc2O1	none (no result: FN deposit inh, C2C12 statin) | AID977621 inconclusive | AID977628 inactive
CC(=O)Nc1ccc2c(c1)C(=O)N(C)[C@H]1CC[C@H](CC(=O)Nc3ccc(Cl)cc3)O[C@@H]1CO2	none
CSc1nc(N)nc(SC2C=CCCC2)c1C#N (stereo not given)	Ecoli rRNA inh -24 (no result: FN deposit inh, E-sel inducer) | HepG2 tox inactive | AID977628 inconclusive
O=C1[C@@H]2Cc3c([nH]c4ccccc34)C(c3ccccc3)N2C(=O)CN1C1CC1 (stereo not given in full)	none (no result: E-sel inducer)
COc1ccc(C(CC(=O)c2ccc(C)cc2)Sc2ccccc2N)cc1 (stereo not given)	none
O=C(CN1CCc2ccccc2C1)Nc1ccc(F)cc1F	FGF22 binding 44, Ecoli rRNA inh -21 | AID977621 inactive | AID977628 inconclusive
CCOC(=O)c1[nH]c2ccc(OC)cc2c1NC(=S)N1CCN(C(=O)OCC)CC1	none
C[C@@H]1CCCCO[C@H](CN(C)Cc2ccc(C(F)(F)F)cc2)[C@@H](C)CN([C@@H](C)CO)C(=O)c2cc(NS(=O)(=O)c3ccc(Cl)cc3)ccc2O1	none (no result: C2C12 statin)
O=C(Cc1cccc2ccccc12)Nc1ccccc1C(=O)O	Ecoli rRNA inh -35 (no result: FGF22 binding) | AID977621 inactive
CO[C@@H]1CN(C)C(=O)c2cc(NC(=O)C3CCC3)ccc2OC[C@@H](C)N(C)C[C@@H]1C	none (no result: SIRT5 inh, FGF22 binding)
C[C@H]1CN([C@@H](C)CO)C(=O)c2cc(C#CC3CC3)cnc2O[C@H]1CN(C)Cc1ccccc1C(=O)O	none (no result: FN deposit inh)
Brc1ccc(Nc2ncnc3[nH]ncc23)cc1	Ecoli rRNA inh -20 (no result: C2C12 statin) | AID977621 inactive
CCOCCCNC(=O)C(NC(=O)c1ccccc1O)c1ccc(C)cc1 (stereo not given)	Ecoli rRNA inh -19 (no result: C2C12 statin, E-sel inducer) | AID977621 inactive | AID977628 inactive
O=[N+]([O-])c1cncc([N+](=O)[O-])c1Nc1cccc(O)c1	Ecoli rRNA inh -26 (no result: E-sel inducer) | AID977628 inactive
COc1ccc(CN(C)C[C@H]2OCCCC[C@@H](C)Oc3ccc(NS(=O)(=O)c4ccc(F)cc4)cc3C(=O)N([C@@H](C)CO)C[C@H]2C)cc1	none (no result: C2C12 statin, E-sel inducer)
CC1Cc2cc(-c3csc(NC(=O)Cc4ccccc4)n3)ccc2N1S(C)(=O)=O (stereo not given)	Ecoli rRNA inh -26 (no result: FN deposit inh, E-sel inducer) | AID977621 inactive | AID977628 inactive
COc1ccc(CN(C)C[C@@H]2OCCCC[C@H](C)Oc3ccc(NC(=O)Nc4ccc(F)cc4)cc3C(=O)N([C@H](C)CO)C[C@@H]2C)cc1	none (no result: FN deposit inh)
